Measured values published in ChEMBL document CHEMBL3526073, “Hydralazine as a selective probe inactivator of aldehyde oxidase in human hepatocytes: estimation of the contribution of aldehyde oxidase to metabolic clearance” (Drug Metab Dispos, 2012).

Key:
[1] = biological target: T1, Aldehyde oxidase (Homo sapiens, UniProt Q06278); details: hepatocytes, 2 h, 10 µM
T1 sequence (Q06278 whole entry): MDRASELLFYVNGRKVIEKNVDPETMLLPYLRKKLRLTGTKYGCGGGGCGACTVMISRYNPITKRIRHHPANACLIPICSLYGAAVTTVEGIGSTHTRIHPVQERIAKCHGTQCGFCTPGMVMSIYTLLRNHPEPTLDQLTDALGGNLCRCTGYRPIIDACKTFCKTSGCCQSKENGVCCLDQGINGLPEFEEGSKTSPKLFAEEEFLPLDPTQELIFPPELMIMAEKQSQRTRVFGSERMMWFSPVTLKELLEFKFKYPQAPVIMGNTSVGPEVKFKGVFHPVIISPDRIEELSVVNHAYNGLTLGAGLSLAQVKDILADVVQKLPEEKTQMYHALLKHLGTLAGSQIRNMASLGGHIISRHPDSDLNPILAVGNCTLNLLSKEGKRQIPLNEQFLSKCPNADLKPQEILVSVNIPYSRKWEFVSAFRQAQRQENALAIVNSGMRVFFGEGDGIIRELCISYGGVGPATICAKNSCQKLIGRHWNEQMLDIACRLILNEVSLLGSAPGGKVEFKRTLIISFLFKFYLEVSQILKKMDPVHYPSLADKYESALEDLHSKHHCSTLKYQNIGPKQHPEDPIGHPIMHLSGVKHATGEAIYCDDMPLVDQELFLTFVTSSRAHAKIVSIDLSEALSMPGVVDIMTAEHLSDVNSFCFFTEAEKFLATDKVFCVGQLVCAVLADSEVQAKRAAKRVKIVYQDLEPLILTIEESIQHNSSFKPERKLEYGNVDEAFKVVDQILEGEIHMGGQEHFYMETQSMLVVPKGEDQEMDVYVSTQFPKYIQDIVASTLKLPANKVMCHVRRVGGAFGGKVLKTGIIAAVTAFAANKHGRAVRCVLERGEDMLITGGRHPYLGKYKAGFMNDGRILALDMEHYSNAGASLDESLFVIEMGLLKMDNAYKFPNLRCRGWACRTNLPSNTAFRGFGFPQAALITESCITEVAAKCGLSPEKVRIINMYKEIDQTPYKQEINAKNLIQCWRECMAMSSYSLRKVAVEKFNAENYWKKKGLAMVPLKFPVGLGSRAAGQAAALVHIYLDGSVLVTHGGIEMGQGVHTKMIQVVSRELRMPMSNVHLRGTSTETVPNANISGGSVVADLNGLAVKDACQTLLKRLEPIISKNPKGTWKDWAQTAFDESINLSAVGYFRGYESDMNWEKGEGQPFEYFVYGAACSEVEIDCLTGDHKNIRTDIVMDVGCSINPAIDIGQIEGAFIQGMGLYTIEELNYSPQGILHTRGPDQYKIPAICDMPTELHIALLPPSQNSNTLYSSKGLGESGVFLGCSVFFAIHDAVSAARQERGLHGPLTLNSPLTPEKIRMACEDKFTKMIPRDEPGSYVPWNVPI

[2] = biological target: T1, Aldehyde oxidase; details: hepatocytes, 2 h, 10 µM; remark: listed apart in the source
[3] = biological target: T2, CYP3A (Homo sapiens, UniProt P08684+P20815+P24462+Q9HB55); assay: Inhibition of CYP3A in human liver microsomes assessed as residual activity using midazolam as substrate at 50 uM relative to control; details: probe midazolam
[4] = biological target: T3, CYP2C19 (Homo sapiens, UniProt P33261); assay: in vitro; details: liver microsomes, probe S-mephenytoin
[5] = biological target: T4, CYP1A2 (Homo sapiens, UniProt P05177); assay: Inhibition of CYP1A2 in human liver microsomes assessed as residual activity using phenacetin as substrate at 50 uM relative to control; details: probe phenacetin
T4 sequence (P05177 whole entry): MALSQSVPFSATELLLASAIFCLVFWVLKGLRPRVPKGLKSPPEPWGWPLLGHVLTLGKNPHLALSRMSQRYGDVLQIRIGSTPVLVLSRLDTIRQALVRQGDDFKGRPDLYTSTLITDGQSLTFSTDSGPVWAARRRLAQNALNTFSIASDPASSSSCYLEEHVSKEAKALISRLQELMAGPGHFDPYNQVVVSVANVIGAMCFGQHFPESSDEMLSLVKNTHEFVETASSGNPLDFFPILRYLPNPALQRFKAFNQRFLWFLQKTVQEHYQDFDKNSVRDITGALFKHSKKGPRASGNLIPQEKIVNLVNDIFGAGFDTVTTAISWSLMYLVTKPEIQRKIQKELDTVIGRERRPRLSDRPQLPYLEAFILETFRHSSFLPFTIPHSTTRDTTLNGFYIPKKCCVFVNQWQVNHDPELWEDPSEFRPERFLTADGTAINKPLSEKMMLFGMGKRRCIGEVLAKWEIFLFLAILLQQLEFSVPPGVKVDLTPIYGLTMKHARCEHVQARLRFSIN

[6] = biological target: T5, CYP2C9 (Homo sapiens, UniProt P11712); assay: Inhibition of CYP2C9 in human liver microsomes assessed as residual activity using diclofenac as substrate at 50 uM relative to control; details: probe diclofenac
[7] = biological target: T6, CYP2C8 (Homo sapiens, UniProt P10632); assay: in vitro; details: liver microsomes, probe paclitaxel
T6 sequence (P10632 whole entry): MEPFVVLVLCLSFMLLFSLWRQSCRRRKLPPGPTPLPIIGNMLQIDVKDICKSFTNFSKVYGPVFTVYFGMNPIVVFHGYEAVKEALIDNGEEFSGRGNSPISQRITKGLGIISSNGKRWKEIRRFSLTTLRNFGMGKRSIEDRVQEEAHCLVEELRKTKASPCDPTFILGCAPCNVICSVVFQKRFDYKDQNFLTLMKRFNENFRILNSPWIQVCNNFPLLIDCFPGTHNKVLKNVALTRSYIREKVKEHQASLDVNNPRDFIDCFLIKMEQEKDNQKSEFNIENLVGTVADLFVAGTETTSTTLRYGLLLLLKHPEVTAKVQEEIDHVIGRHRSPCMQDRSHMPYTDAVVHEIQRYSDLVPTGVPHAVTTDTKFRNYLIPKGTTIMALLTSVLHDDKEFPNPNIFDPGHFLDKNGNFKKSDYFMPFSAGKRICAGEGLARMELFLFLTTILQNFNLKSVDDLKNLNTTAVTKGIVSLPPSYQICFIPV

[8] = biological target: T7, CYP2D6 (Homo sapiens, UniProt P10635); assay: Inhibition of CYP2D6 in human liver microsomes assessed as residual activity using dextromethorphan as substrate at 50 uM relative to control; details: probe dextromethorphan
[9] = biological target: T7, CYP2D6; assay: in vitro; details: liver microsomes, probe dextromethorphan
[10] = biological target: T5, CYP2C9; assay: in vitro; details: liver microsomes, probe diclofenac
[11] = biological target: T6, CYP2C8; assay: Inhibition of CYP2C8 in human liver microsomes assessed as residual activity using paclitaxel as substrate at 50 uM relative to control; details: probe paclitaxel
[12] = biological target: T3, CYP2C19; assay: Inhibition of CYP2C19 in human liver microsomes assessed as residual activity using S-mephenytoin as substrate at 50 uM relative to control; details: probe S-mephenytoin
[13] = biological target: T4, CYP1A2; assay: in vitro; details: liver microsomes, probe phenacetin
[14] = biological target: T2, CYP3A; assay: in vitro; details: liver microsomes, probe midazolam
[15] = Drug metabolism in cryopreserved human hepatocytes assessed as CYP450-mediated formation of desethylzaleplon at 20 uM after 30 mins by LC-MS/MS analysis in presence of 50 uM hydralazine; assay type: ADME, cell-based, Hepatocyte; details: 0.5 h
How it was run: (§1)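 Pooled cryopreserved human hepatocytes (five-donor pool, viability >80%) in Williams E medium, preincubated 30 min at 37°C under O2/CO2 (95/5). Zaleplon 20 μM final, with hydralazine 0–200 μM or 1-aminobenzotriazole 0–1.5 mM co-added, incubated 30 min. Reaction stopped with cold acetonitrile containing internal standard. Oxozaleplon (AO product) and desethylzaleplon (CYP product) measured by LC-MS/MS and expressed as percent of control.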

[16] = biological target: T1, Aldehyde oxidase; assay: Drug metabolism in cryopreserved human hepatocytes assessed as aldehyde oxidase-mediated formation of oxozaleplon at 20 uM after 30 mins by LC-MS/MS analysis in presence of 1.5 mM of 1-aminobenzotriazole; assay type: ADME, cell-based, Hepatocyte; details: 0.5 h
How it was run: as §1

[17] = Drug metabolism in cryopreserved human hepatocytes assessed as CYP450-mediated formation of desethylzaleplon at 20 uM after 30 mins by LC-MS/MS analysis in presence of 25 uM of hydralazine; assay type: ADME, cell-based, Hepatocyte; details: 0.5 h
How it was run: as §1

[18] = biological target: T1, Aldehyde oxidase; assay: Drug metabolism in cryopreserved human hepatocytes assessed as aldehyde oxidase-mediated formation of oxozaleplon at 20 uM after 30 mins by LC-MS/MS analysis; assay type: ADME, cell-based, Hepatocyte; details: 0.5 h
How it was run: as §1

[19] = biological target: T1, Aldehyde oxidase; assay: Inhibition of aldehyde oxidase in human liver cytosol assessed as production of oxozoniporide
[20] = Drug metabolism in cryopreserved human hepatocytes assessed as CYP450-mediated formation of desethylzaleplon at 20 uM after 30 mins by LC-MS/MS analysis; assay type: ADME, cell-based, Hepatocyte; details: 0.5 h
How it was run: as §1

[21] = biological target: T1, Aldehyde oxidase; assay: Drug metabolism in cryopreserved human hepatocytes assessed as aldehyde oxidase-mediated formation of oxozaleplon at 50 uM after 30 mins by LC-MS/MS analysis; assay type: ADME, cell-based, Hepatocyte; details: 0.5 h
[22] = Drug metabolism in cryopreserved human hepatocytes assessed as CYP450-mediated formation of desethylzaleplon at 50 uM after 30 mins by LC-MS/MS analysis; assay type: ADME, cell-based, Hepatocyte; details: 0.5 h
[23] = Drug level in cryopreserved human hepatocytes assessed as CYP450-mediated metabolite formation treated with 20 uM of zaleplon after 30 mins by LC-MS/MS analysis; assay type: ADME, cell-based, Hepatocyte; details: 0.5 h
How it was run: as §1

T7 sequence (P10635 whole entry): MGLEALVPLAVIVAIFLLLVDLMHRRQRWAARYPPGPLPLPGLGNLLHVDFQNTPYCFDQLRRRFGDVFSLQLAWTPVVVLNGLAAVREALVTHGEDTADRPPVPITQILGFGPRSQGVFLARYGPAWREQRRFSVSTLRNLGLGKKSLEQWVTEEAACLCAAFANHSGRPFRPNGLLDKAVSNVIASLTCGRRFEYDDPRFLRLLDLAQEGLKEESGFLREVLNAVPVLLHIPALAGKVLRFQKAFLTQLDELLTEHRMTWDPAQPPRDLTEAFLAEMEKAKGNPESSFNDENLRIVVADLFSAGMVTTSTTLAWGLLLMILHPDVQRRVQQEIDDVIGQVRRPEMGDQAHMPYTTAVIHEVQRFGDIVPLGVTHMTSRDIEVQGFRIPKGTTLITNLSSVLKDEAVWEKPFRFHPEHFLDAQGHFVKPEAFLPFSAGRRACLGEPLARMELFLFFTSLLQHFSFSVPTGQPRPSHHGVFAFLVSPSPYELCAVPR
T3 sequence (P33261 whole entry): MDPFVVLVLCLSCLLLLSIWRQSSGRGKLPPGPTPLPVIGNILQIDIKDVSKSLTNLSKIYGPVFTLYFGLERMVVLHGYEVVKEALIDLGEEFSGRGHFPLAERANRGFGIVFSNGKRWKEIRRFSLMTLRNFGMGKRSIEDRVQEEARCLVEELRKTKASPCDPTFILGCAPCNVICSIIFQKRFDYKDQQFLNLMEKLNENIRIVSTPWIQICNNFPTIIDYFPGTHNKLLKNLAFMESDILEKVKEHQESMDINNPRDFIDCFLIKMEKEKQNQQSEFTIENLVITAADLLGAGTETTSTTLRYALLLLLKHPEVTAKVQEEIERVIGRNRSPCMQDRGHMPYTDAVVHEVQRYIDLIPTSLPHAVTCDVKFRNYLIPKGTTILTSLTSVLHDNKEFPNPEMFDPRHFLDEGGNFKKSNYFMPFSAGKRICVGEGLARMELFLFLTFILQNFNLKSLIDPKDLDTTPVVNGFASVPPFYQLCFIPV
T5 sequence (P11712 whole entry): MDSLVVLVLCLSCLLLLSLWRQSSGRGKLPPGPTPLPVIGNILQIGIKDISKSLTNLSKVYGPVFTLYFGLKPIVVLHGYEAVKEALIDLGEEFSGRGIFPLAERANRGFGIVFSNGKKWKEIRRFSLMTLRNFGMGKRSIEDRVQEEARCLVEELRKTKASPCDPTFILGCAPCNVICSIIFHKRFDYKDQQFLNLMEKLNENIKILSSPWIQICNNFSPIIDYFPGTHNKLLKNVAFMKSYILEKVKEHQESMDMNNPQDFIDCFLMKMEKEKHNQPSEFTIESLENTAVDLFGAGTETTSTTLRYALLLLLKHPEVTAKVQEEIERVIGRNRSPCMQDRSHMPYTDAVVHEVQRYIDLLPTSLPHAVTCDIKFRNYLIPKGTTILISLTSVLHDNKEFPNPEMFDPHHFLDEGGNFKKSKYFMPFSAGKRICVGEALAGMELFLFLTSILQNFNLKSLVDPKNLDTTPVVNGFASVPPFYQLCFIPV

`CN(C)CCNC(=O)c1cccc2cc3ccccc3nc12` showed a Fm [1] of 0.53 and a Fm [2] of 0.76.

With `NNc1nncc2ccccc12` [HYDRALAZINE] the activity at 50 µM [3] was 76%, the activity at 25 µM [4] was 103% and the activity at 50 µM [5] was 89%. It also gave an activity at 50 µM [6] of 95%, an activity at 25 µM [7] of 108% and an activity at 50 µM [8] of 77%. For the same compound, the activity at 25 µM [9] was 92%, the activity at 25 µM [10] was 105% and the activity at 50 µM [11] was 95%. It also gave an activity at 50 µM [12] of 90%, an activity at 25 µM [13] of 100% and an activity at 25 µM [14] of 98%.

For `CCN(C(C)=O)c1cccc(-c2ccnc3c(C#N)cnn23)c1` [ZALEPLON], the Drug metabolism [15] was “metabolite_not_detected”, the Fm [1] was 0.7 and the Drug metabolism [16] was “metabolite_detected”. For the same compound, the Drug metabolism [17] was “metabolite_detected”, the Drug metabolism [18] was “metabolite_detected” and the Ki [19] was 83 µM. The kinact ([19]; human, liver cytosol) was 0.00105 s⁻¹, the Drug metabolism [20] was “metabolite_detected” and the Fm [2] was 0.56.

`CC[C@H]1OC(=O)[C@H](C)C(=O)[C@H](C)[C@@H](O[C@@H]2O[C@H](C)C[C@H](N(C)C)[C@H]2O)[C@](C)(OC)C[C@@H](C)C(=O)[C@H](C)[C@H]2N(C3CN([C@H](C)c4ccnc5ncccc45)C3)C(=O)O[C@]12C` gave a Fm [2] of 0.61.

In the case of `CCN(C(C)=O)c1cccc(-c2cc(=O)[nH]c3c(C#N)cnn23)c1`, the Drug metabolism [21] is reported as “metabolite_not_detected” and the Drug metabolism [22] is reported as “metabolite_not_detected”.

`N=C(N)NC(=O)c1cnn(-c2cccc3ncccc23)c1C1CC1` [ZONIPORIDE] gave a Fm [1] of 0.64 and a Fm [2] of 0.55.

For `CC(=O)Nc1cccc(-c2ccnc3c(C#N)cnn23)c1`, the Drug metabolism [23] was “metabolite_detected”.

Compound `Nc1nc(OCc2ccccc2)c2[nH]cnc2n1` [6-O-BENZYLGUANINE] has a Fm [2] of 0.83.

In the case of `CCNC(=O)OC1CCN(c2nncc3cc(OC)c(OC)cc23)CC1` [CARBAZERAN], the Fm [1] is reported as 0.49 and the Fm [2] is reported as 0.55.

In the case of `COc1ccc2c(c1)[C@]13CCCC[C@@H]1[C@H](C2)N(C)CC3` [DEXTROMETHORPHAN], the Fm [2] is reported as 0.39.

`Cc1ncc2n1-c1ccc(Cl)cc1C(c1ccccc1F)=NC2` [MIDAZOLAM] gave a Fm [1] of 0.08 and a Fm [2] of 0.05.
